Experimental data gathered from unrelated publications.
Observed: metabolic stability

| SMILES | test system | conditions | half-life |
| --- | --- | --- | --- |
| CCN(CC)CCNC(=O)c1c(C)[nH]c(/C=C2\C(=O)Nc3ccc(F)cc32)c1C | mouse, liver microsomes | 1 µM, pH 7.4 | 12.8 min |
| O=C(O)C1CCN(c2ncc(-c3ccc4c(c3)OCCCO4)s2)CC1 | mouse, liver microsomes | 1 µM | > 30 min |
| CCS(=O)(=O)Nc1ccc(OCCOCCOCCOCCOc2ccc(NS(=O)(=O)CC)cc2-c2cn(C)c(=O)c3ccccc23)c(-c2cn(C)c(=O)c3ccccc23)c1 | mouse, liver microsomes | – | < 2.3 min |
| CCOC(=O)C1=C(C)N/C(=C/c2cc(CC)n(-c3ccccc3C(F)(F)F)c2CC)C1=O | mouse, liver microsomes | 1 µM | 12 min |
| CN(C)CCN1CCN(c2nc(NCc3cccc(Cl)c3)c3cc(-c4ccc(=O)n(C)c4)ccc3n2)CC1 | mouse, liver microsomes | – | 53 min |
| CC(C)NCC(O)COc1cccc2ccccc12 (stereo not drawn) | mouse, liver microsomes | 1 µM | 11.5 min |
| CCOC(=O)C1=C(C)N/C(=C/c2cc(C)n(-c3ccncc3)c2C)C1=O | mouse, liver microsomes | 1 µM | 29 min |
| Cc1ccc(-n2sc3ccccc3c2=O)cc1 | mouse, liver microsomes | – | < 60 min |
| N=c1c2c(-c3ccccc3)c(-c3ccccc3)n(Cc3ccccc3)c2ncn1C1CCOCC1 | male CD-1 mouse, liver microsomes | 1 µM, pH 7.4 | 30 min |
| O=S(=O)(Nc1cccc(-c2nnn[nH]2)c1)c1cc(C(F)(F)F)cc(C(F)(F)F)c1 | mouse, liver microsomes | – | 535 min |
| CN1CC(Cc2cccc(CNC3(c4ccc(F)cc4)CCCC3)c2)C1 | mouse, liver microsomes | 4.6 µM, pH 7.5 | ~60 min |
| N=C(N)NCc1ccc(NC(=O)C23CCC(C(=O)Nc4ccc(C5=CCN(C(=N)N)CC5)cc4)(CC2)CC3)cc1 | CD-1 mouse, liver microsomes | 1 µM | > 60 min |
| CCOc1c(O)cc(Br)c2c1CN1CCc3cc(OCC(F)F)c(O)cc3[C@@H]1C2 | mouse, liver S9 | 2 µM, pH 7.4 | 9.63 min |
| CCOC(=O)C1=C(C)N/C(=C/c2cc(C)n(-c3ccc(SC(F)(F)F)cc3)c2C)C1=O | mouse, liver microsomes | 1 µM | 23 min |
| O=C(N[C@H](Cc1c[nH]c2ccccc12)C(=O)Nc1ccncc1)c1ccc(-c2cccc(F)c2)cc1F | mouse, liver microsomes | – | 27 min |
| CCOC(=O)C1=C(C)N/C(=C/c2cc(C)n(-c3ccc(CN4CCOCC4)cc3)c2C)C1=O | mouse, liver microsomes | 1 µM | 31 min |
| O=C(Cc1ccc2ccccc2c1)Nc1cc(C2CCC2)[nH]n1 | mouse, liver S9 | – | 28.1 min |
| O=C(OC(C(F)(F)F)C(F)(F)F)N1CCc2ccccc2C1 | mouse, liver microsomes | – | 4 min |
| CC(C)(C)C[C@@H]1N[C@@H](C(=O)N[C@H]2C[C@](C)(O)C2)[C@H](c2cccc(Cl)c2F)[C@]12C(=O)Nc1cc(Cl)ccc12 | mouse, liver microsomes | – | > 60 min |
| COc1cc2c(cc(C#N)n2Cc2cn[nH]c2)c(C)c1CN1CCC(Nc2ncnc3sc(CC(F)(F)F)cc23)CC1 | CD-1 mouse, liver microsomes | 1 µM, pH 7.4 | > 30 min |
| CC(C)NCC(O)COc1cccc2ccccc12 (stereo not drawn) | mouse, liver microsomes | 1 µM, pH 7.4 | 15.8 min |
| O=S(=O)(Nc1cccc(-c2nnn[nH]2)c1)c1ccc(F)c(F)c1 | mouse, liver microsomes | – | 346 min |
| CCCCOC(=O)NS(=O)(=O)c1sc(CC(C)C)cc1-c1ccc2c(c1)CN(C(C)=O)CC2 | mouse, liver microsomes | 1 µM, pH 7.4 | 2.2 min |
| O=S(=O)(Nc1cccc(-c2nnn[nH]2)c1)c1ccc(Cl)c(Cl)c1Cl | mouse, liver microsomes | – | 192 min |
| CO[C@@H](C[C@H]1C(C)=CC[C@@H]2[C@]3(C)C[C@H](O[C@@H]4O[C@@H](C)[C@H](OC(=O)c5cccc(O)c5)[C@@H](O[C@@H]5O[C@H](CO)[C@@H](O)[C@H](O)[C@H]5NC(C)=O)[C@H]4O)[C@@H](O)C(C)(C)[C@H]3CC[C@]21C)[C@H](N)C(=O)O.O=C(O)C(F)(F)F | mouse, hepatocytes | 1 µM | 296 min |
| O=C(Nc1cncc(-c2nc3ccccc3o2)c1)c1ccc(N2CCNCC2)c([N+](=O)[O-])c1 | CD-1 mouse, liver microsomes | 1 µM, pH 7.4 | > 110 min |
| CCOC(=O)C1=C(C)N/C(=C/c2cc(C)n(-c3cccc(OC)c3)c2C)C1=O | mouse, liver microsomes | 1 µM | 12 min |

| SMILES | test system | conditions | half-life |
| --- | --- | --- | --- |
| CC[C@@H]1C=CC(=O)O[C@@H]1C[C@@H](O)[C@H](C)[C@H](OC)[C@@H](C)Cc1ccccc1 | mouse, liver microsomes | – | 4.4 min |
| COc1ccc([C@@H](O)[C@@H](CN2CCCC2)NC(=O)CC2Cc3ccccc3C2)cc1F | CD-1 mouse, liver microsomes | 1 µM, pH 7.4 | 2.7 min |
| NC(=O)C1CCN(c2nnc(-c3ccc4c(c3)OCCCO4)s2)CC1 | mouse, liver microsomes | 1 µM | > 30 min |
| O=S(=O)(Nc1cccc(-c2nnn[nH]2)c1)c1cc(C(F)(F)F)ccc1C(F)(F)F | mouse, liver microsomes | – | 35 min |
| COc1ccc2cc(C(=O)Nc3ccc4c(c3)CN(C3CCC(=O)NC3=O)C4=O)ccc2c1 (stereo not drawn) | mouse, liver microsomes | 2 µM | 180 min |
| CC[C@@H]1C=CC(=O)O[C@@H]1C[C@@H](O)[C@H](C)[C@H](OC)[C@@H](C)Cc1ccc(F)cc1 | mouse, liver microsomes | – | < 2.3 min |
| CCCCOC(=O)NS(=O)(=O)c1sc(CC(C)C)cc1-c1cccc2c1CN(C(C)=O)C2 | mouse, liver microsomes | 1 µM, pH 7.4 | 6.9 min |
| CCOC(=O)C1=C(C)N/C(=C/c2cc(C)n(-c3ccc(F)cc3F)c2C)C1=O | mouse, liver microsomes | 1 µM | 23 min |
| C=CC(=O)Nc1cccc(-n2nc3c(=O)[nH]nc(N)c3c2-c2oc3ccc(C)cc3c2C)c1 | nude mouse, blood | 1 µM, whole blood | 134 min |
| Cc1ccc(S(=O)(=O)Nc2cccc(-c3nnn[nH]3)c2)cc1C | mouse, liver microsomes | – | 50 min |
| O=C1CCN(C(=O)Nc2ccc(F)c(C(F)F)c2)[C@@H]2CCCC[C@H]12 | mouse, liver microsomes | – | > 32 min |
| Fc1ccc([C@@H]2CCNC[C@H]2COc2ccc3c(c2)OCO3)cc1 | CD-1 mouse, liver microsomes | 1 µM, pH 7.4 | 24 min |
| CNC(=O)[C@H](Cc1c[nH]cn1)NC(=O)CN(CCCc1ccccc1)CC(=O)OC | male mouse, liver microsomes | 1 µM, pH 7.4 | 26 min |
| O=C(c1ccc(F)cc1)C1CCN(CCn2c(=O)[nH]c3ccccc3c2=O)CC1 | mouse, liver microsomes | – | 14.5 min |
| N=c1c2c(-c3ccccc3)c(-c3ccccc3)n(Cc3ccccc3)c2ncn1[C@H]1CC[C@H](O)CC1 | male CD-1 mouse, liver microsomes | 1 µM, pH 7.4 | > 120 min |
| COc1cc2[nH]c(C#N)cc2c(C)c1CN1CCC(Nc2ncnc3sc(CC(F)(F)F)cc23)CC1 | CD-1 mouse, liver microsomes | 1 µM, pH 7.4 | > 30 min |
| COc1ccc(NC(=O)[C@H]2c3ccccc3C(=O)N(CC(C)C)[C@@H]2c2cccs2)cc1Cl (racemic) | female CD-1 mouse, liver microsomes | 80 nM, pH 7.4 | < 30 min |
| C/C=C/C[C@H](C)[C@@H](OC)[C@@H](C)[C@H](O)C[C@H]1OC(=O)C=C[C@H]1CC | mouse, liver microsomes | – | < 15 min |
| COC(=O)CN(CCCc1ccccc1)CC(=O)N[C@@H](Cc1c[nH]cn1)c1nc(C)no1 | male mouse, liver microsomes | 1 µM, pH 7.4 | 19 min |
| CC1=C(C(=O)O)C(=O)/C(=C\c2cc(C)n(-c3ccccc3C(F)(F)F)c2C)N1 | mouse, liver microsomes | 1 µM | 79 min |
| CCCCOC(=O)NS(=O)(=O)c1sc(CC(C)C)cc1-c1ccc2c(c1)CCN(C(C)=O)C2 | mouse, liver microsomes | 1 µM, pH 7.4 | 2.9 min |
| CC1=C(C(N)=O)C(=O)/C(=C\c2cc(C)n(-c3ccccc3C(F)(F)F)c2C)N1 | mouse, liver microsomes | 1 µM | 19 min |
| Cc1cccc(C(=O)Nc2nc(-c3ccccn3)cs2)c1 | CD-1 mouse, liver microsomes | 39.6 µM, pH 7.4 | 6 min |
| C=CC(=O)Nc1ccc(N2CCC[C@@H](Nc3ncc(Cl)c(-c4c[nH]c5ccccc45)n3)C2)c(F)c1 | mouse, liver microsomes | – | 7.6 min |
| CCCCOC(=O)NS(=O)(=O)c1sc(CC(C)C)cc1-c1ccc2c(c1)CN(C(C)=O)C2 | mouse, liver microsomes | 1 µM, pH 7.4 | 1.8 min |
| C=CC(=O)Nc1cc(F)c(N2CCC[C@@H](Nc3ncc(Cl)c(-c4c[nH]c5ccccc45)n3)C2)cc1C | mouse, liver microsomes | – | 3.9 min |
| CNC(=O)[C@H](Cc1c[nH]cn1)NC(=O)CN(CC(=O)O)Cc1ccccc1 | male mouse, liver microsomes | 1 µM, pH 7.4 | > 40 min |
